Key:
DU-145 = assay: Growth inhibition of human DU-145 cells harboring wild type p110alpha and PTEN measured after 72 hrs by Cell titre Glo-luminiscence cell viability assay; type: functional
Summary of the method: (§1)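 Cells harvested just before confluency and seeded at 4,000 cells/well, then left 24 h before dosing. Serial dilutions from 10 mM DMSO stocks, final DMSO ≤0.5%, each concentration in duplicate.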

PC-3 = assay: Growth inhibition of human PC-3 cells harboring PTEN inactivation measured after 72 hrs by Cell titre Glo-luminiscence cell viability assay; type: functional; summary of the method: as §1
[1] = Inhibition of PI3K/mTOR in human U2OS cells assessed as inhibition of AKT1 phosphorylation at Ser473 residue by C-ELISA; type: cell-based
Summary of the method: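 U2OS osteosarcoma cells grown in 0.1% FBS and serum-stimulated. Endogenous phospho-AKT1 Ser473 quantified by cell-based ELISA with chemiluminescent substrate. Signal plotted against inhibitor concentration and fitted to a sigmoid dose-response curve.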

[2] = Inhibition of PI3K/mTOR in human MCF7 cells assessed as reduction of AKT phosphorylation at Thr308 residue measured after 3 hrs by western blot assay; type: cell-based; conditions: MCF7, 3 h
Summary of the method: (§2)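 MCF7 cells treated for 3 h across a dose range, washed and lysed with phosphatase and protease inhibitors. Lysates run on 10% SDS-PAGE and blotted, antibodies incubated overnight at 4 °C.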

[3] = Inhibition of PI3K/mTOR in human MCF7 cells assessed as reduction of P70S6K phosphorylation at Thr389 residue measured after 3 hrs by western blot assay; type: cell-based; conditions: MCF7, 3 h; summary of the method: as §2
NCI-H1975 = assay: Growth inhibition of human NCI-H1975 cells harboring mutated p110alpha measured after 72 hrs by Cell titre Glo-luminiscence cell viability assay; type: functional; summary of the method: as §1
HT-29 = assay: Growth inhibition of human HT-29 cells harboring mutated p110alpha measured after 72 hrs by Cell titre Glo-luminiscence cell viability assay; type: functional; summary of the method: as §1
[4] = biological target: Phosphatidylinositol 4,5-bisphosphate 3-kinase catalytic subunit gamma isoform (Homo sapiens, UniProt P48736); assay: Inhibition of human p110gamma using PIP2 as substrate in presence of ATP measured by HTRF assay
Chain of Phosphatidylinositol 4,5-bisphosphate 3-kinase catalytic subunit gamma isoform (P48736 whole entry, canonical isoform): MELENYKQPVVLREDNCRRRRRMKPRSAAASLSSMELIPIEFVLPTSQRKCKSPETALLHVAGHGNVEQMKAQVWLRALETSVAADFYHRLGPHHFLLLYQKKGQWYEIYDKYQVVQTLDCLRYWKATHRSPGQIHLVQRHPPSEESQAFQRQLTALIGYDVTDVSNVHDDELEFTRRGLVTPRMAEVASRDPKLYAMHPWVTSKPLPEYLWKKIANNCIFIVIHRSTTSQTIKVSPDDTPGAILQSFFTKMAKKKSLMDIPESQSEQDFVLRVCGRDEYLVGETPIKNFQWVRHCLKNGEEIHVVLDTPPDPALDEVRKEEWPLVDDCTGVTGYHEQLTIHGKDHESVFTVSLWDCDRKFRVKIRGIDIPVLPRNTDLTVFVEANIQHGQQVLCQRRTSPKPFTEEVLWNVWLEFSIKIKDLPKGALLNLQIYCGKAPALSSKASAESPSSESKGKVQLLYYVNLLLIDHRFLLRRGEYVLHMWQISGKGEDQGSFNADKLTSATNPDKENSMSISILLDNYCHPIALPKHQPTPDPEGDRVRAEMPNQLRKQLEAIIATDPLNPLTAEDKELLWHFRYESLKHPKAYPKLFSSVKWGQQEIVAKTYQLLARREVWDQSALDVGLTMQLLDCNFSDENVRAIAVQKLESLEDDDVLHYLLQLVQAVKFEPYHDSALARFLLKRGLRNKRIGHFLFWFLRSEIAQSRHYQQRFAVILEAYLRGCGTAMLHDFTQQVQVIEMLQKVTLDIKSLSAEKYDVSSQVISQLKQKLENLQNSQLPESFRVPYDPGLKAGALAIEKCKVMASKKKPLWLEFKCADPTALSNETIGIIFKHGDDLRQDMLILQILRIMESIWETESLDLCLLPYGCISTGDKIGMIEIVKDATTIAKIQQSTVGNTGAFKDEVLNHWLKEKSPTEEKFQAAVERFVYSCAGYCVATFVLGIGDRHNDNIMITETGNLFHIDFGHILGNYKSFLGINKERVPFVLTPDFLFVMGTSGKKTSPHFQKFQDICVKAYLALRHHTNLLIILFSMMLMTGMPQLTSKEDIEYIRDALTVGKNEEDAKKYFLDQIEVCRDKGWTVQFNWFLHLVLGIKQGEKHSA
Summary of the method: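 HTRF PI3-kinase assay with PIP2 at 10 µM. Enzyme and ATP levels (ATP at 50× KM): p110α/p85α 100 pM with 200 µM ATP; p110δ/p85α 100 pM with 200 µM ATP; p110β/p85α 500 pM with 250 µM ATP; p110γ 4 nM with 100 µM ATP. Activity normalized to no-compound control, variable-slope sigmoidal fit. Two independent experiments in duplicate.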

[5] = Inhibition of PI3K/mTOR in human MCF7 cells assessed as reduction of S6 phosphorylation at Ser235/236 residue measured after 3 hrs by western blot assay; type: cell-based; conditions: MCF7, 3 h; summary of the method: as §2
A549 = assay: Growth inhibition of human A549 cells harboring wild type p110alpha and PTEN measured after 72 hrs by Cell titre Glo-luminiscence cell viability assay; type: functional; summary of the method: as §1
[6] = Inhibition of PI3K/mTOR in human MCF7 cells assessed as reduction of AKT phosphorylation at Ser473 residue measured after 3 hrs by western blot assay; type: cell-based; conditions: MCF7, 3 h; summary of the method: as §2

GI50 (DU-145): 16.3 nM
GI50 (PC-3): 197 nM
EC50 [1]: 0.6 nM
EC50 [2]: 0.21 nM
EC50 [3]: 0.68 nM
GI50 (NCI-H1975): 14.4 nM
GI50 (HT-29): 19.9 nM
Ki [4]: 0.51 nM
EC50 [5]: 0.87 nM
GI50 (A549): 26.6 nM
EC50 [6]: 0.65 nM
Structure (SMILES): COc1ncc(-c2ccc3nccc(-c4ccnnc4)c3c2)cc1NS(=O)(=O)c1ccc(F)cc1F [OMIPALISIB]

From ChEMBL document CHEMBL4819017 (Eur J Med Chem, 2021)
